Screening data deposited in PubChem BioAssay by Broad Institute.
The list is not random: actives were taken first. Their share in the collection is about 2.9%.
S100A4 inh HTS: inhibitors of S100A4-myosin IIA peptide binding, primary screen, biochemical, fluorescence polarization, TAMRA-MyoIIA peptide | AID 652163, 2013 | Protein S100-A4 (Homo sapiens), P26447 | hit rate 0.14% among 360,000 | inhibition, % at 10.7 µM;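 active = mean inhibition of at least 70% across replicates, with every replicate also reaching that level; inconclusive = mean inhibition reaches 70% but some replicates fall short; inactive = mean inhibition below 70%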
Target sequence (P26447 whole entry, looked up): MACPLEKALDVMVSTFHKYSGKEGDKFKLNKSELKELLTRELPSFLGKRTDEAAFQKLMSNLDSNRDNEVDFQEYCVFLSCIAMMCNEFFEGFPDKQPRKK
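System – human S100A4 monomer protein, biochemical binding assay · Buffer or medium – Calcium-containing HEPES buffer, pH 7.2 · Timing – 5 min between mix addition and reading · Also added – TAMRA-labelled myosin IIA heavy-chain peptide probe, 5 nM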
DENV2 CPE: inhibitors of DENV2 cytopathic effect, primary screen, cell-based, plate reader, single concentration | AID 651640, 2012 | hit rate 1.7% among 350,000 | CPE inhibition, % at 9.99 µM | DENV2-infected cells, cytopathic effect rescue; in the data active = CPE inhibition above about 20%, passing the limit was not always enough; inconclusive = no clear call, values can overlap the other calls; tested in BHK-21 cells;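 note: 0% = median of neutral control wells and 100% = median of positive control wells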
SIRT5 block: SIRT5 desuccinylase inhibitors, primary screen, biochemical, fluorescence imaging, single point, set 5; hit rate 1.1% among 330,000; Purified SirT5, succinyl-peptide AMC, trypsin-coupled fluorescence; inhibition, % at 15 µM; in the data active = inhibition above about 15%; inconclusive = no clear call, values can overlap the other calls
Target sequence (Q9NXA8 whole entry, looked up): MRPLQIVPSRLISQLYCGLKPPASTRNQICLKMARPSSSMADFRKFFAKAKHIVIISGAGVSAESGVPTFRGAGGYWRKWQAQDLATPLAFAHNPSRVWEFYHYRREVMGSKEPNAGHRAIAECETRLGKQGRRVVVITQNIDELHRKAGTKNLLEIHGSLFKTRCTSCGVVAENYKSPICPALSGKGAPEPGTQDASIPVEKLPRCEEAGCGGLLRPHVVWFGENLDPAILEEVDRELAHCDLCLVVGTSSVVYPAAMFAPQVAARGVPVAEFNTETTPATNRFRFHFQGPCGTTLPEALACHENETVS
PGC1a acetyl inh: inhibitors of PGC1a acetylation signal, primary screen, cell-based, U2OS, AlphaScreen, inhibitor mode | AlphaScreen anti-acetyl-lysine; with virally co-expressed GCN5 acetyltransferase | inhibition, % at 15.6 µM | hit rate 0.17% among 350,000 | AID 651687, 2012;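 active = every replicate shows inhibition of at least 40%; inconclusive = mean inhibition at least 40% but some replicate below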;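 note: 0% = neutral control wells and 100% = positive control wells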
C2C12 statin: suppressors of statin myotoxicity in C2C12 myotubes, primary screen, cell-based, single point, plate reader. hit rate 0.78% among 330,000. rescue of ATP level, % at 7.49 µM. C2C12 myotubes + simvastatin, ATP luminescence, 48 h; scaled: DMSO 0, geranylgeraniol control 100;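 active = mean ATP rescue above about 67%, or every replicate alone reaching that limit, limit read from the data, passing the limit was not always enough; inconclusive = no clear call, values can overlap the other calls; inactive = mean under the limit and some replicate under it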;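 note: myotubes were challenged with 10 µM simvastatin during compound exposure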
* = called active by the depositor.

How did CS(=O)(=O)Nc1ccc2c(c1)[C@H]1C[C@H](CC(=O)O)O[C@@H](CO)[C@H]1O2 do in these assays?
S100A4 inh HTS: -7; DENV2 CPE: 25*; SIRT5 block: -4; PGC1a acetyl inh: 1

How did O=C1c2ccccc2OC2(C=Cc3ccccc3O2)N1Cc1ccccc1 (stereo unspecified) do in these assays?
PGC1a acetyl inh: -12; C2C12 statin: -19

How did CO[C@H]1CN(C)C(=O)c2cc(NS(=O)(=O)c3ccccc3)ccc2OC[C@H](C)NC[C@H]1C do in these assays?
S100A4 inh HTS: -4; DENV2 CPE: 1; PGC1a acetyl inh: -3; C2C12 statin: 0

Results for CCOc1ccc(-n2c(=S)sc3c(=O)n(-c4ccc(F)cc4)c(SCC(=O)O)nc32)cc1 ?
S100A4 inh HTS: -1; DENV2 CPE: -8; SIRT5 block: 29*; PGC1a acetyl inh: 17; C2C12 statin: 8

What do the screens show for `COCC(=O)Nc1ccc2c(c1)C(=O)N(C)[C@@H]1CC[C@H](CC(=O)NCc3ccccc3)O[C@H]1CO2`?
S100A4 inh HTS: -6; DENV2 CPE: -2; SIRT5 block: -2; PGC1a acetyl inh: -1; C2C12 statin: 3

How did Cc1nc(NCc2ccco2)c2cn[nH]c2n1 do in these assays?
S100A4 inh HTS: -2; DENV2 CPE: -3; PGC1a acetyl inh: 2; C2C12 statin: 95*

How did Cc1noc(C)c1S(=O)(=O)Nc1ccc2c(c1)C(=O)N([C@@H](C)CO)C[C@H](C)[C@H](CN(C)C(=O)CCC(F)(F)F)OCCCC[C@H](C)O2 do in these assays?
S100A4 inh HTS: 3; DENV2 CPE: 34*; SIRT5 block: 6; PGC1a acetyl inh: -2

How did C[C@@H]1CN([C@@H](C)CO)C(=O)Cc2cc(NS(=O)(=O)c3ccc(F)cc3)ccc2O[C@@H]1CN(C)Cc1ccc(C(=O)O)cc1 do in these assays?
S100A4 inh HTS: 15; DENV2 CPE: 30*; SIRT5 block: 3; PGC1a acetyl inh: 8; C2C12 statin: -14

Results for CC(C)(C)OC(=O)N(CCc1ccccc1)Cc1ccccc1OCc1ccc(NC(=O)C2CCC2)cc1 ?
S100A4 inh HTS: -21; DENV2 CPE: -10; SIRT5 block: -1; PGC1a acetyl inh: -3; C2C12 statin: -4

How did O=C(Nc1ccccc1F)N[C@H]1CC[C@H](CCNS(=O)(=O)c2ccccc2)O[C@@H]1CO do in these assays?
S100A4 inh HTS: -2; DENV2 CPE: 4; SIRT5 block: 12; PGC1a acetyl inh: -3; C2C12 statin: 3

What do the screens show for `C[C@H]1CN([C@@H](C)CO)C(=O)c2cc(NC(=O)Nc3ccc4c(c3)OCO4)ccc2O[C@@H]1CN(C)C(=O)Nc1ccc(C(F)(F)F)cc1`?
S100A4 inh HTS: -12; DENV2 CPE: 7; SIRT5 block: 6; PGC1a acetyl inh: 8; C2C12 statin: 91*

Results for COc1ccc(Cc2nnc(Nc3ccccc3)s2)cc1Br ?
S100A4 inh HTS: 5; DENV2 CPE: 5; SIRT5 block: -3; C2C12 statin: 77*

Results for C[C@H]1CN([C@@H](C)CO)C(=O)c2cc(NC(=O)Cc3ccccc3)ccc2O[C@@H]1CN(C)Cc1ccncc1 ?
S100A4 inh HTS: 1; DENV2 CPE: -2; SIRT5 block: 1; PGC1a acetyl inh: 0; C2C12 statin: 6

How did Cc1noc(C)c1S(=O)(=O)Nc1ccc2c(c1)C(=O)N([C@@H](C)CO)C[C@H](C)[C@@H](CN(C)Cc1ccc3c(c1)OCO3)O2 do in these assays?
S100A4 inh HTS: 5; DENV2 CPE: -6; SIRT5 block: 3; PGC1a acetyl inh: -7; C2C12 statin: 29

Results for C[C@H]1CN([C@@H](C)CO)C(=O)c2cccc(NC(=O)Nc3ccc4c(c3)OCO4)c2O[C@@H]1CN(C)S(=O)(=O)c1ccccc1 ?
S100A4 inh HTS: 15; DENV2 CPE: -9; SIRT5 block: 1; PGC1a acetyl inh: -2; C2C12 statin: -14

Results for C[C@@H]1CN([C@H](C)CO)C(=O)c2cc(NC(=O)NC3CCCCC3)ccc2O[C@@H](C)CCCCO[C@H]1CN(C)C(=O)Nc1ccc2c(c1)OCO2 ?
DENV2 CPE: 101*; PGC1a acetyl inh: 1

What do the screens show for `CCC(=O)N1C[C@H](C)[C@@H](OC)CN(C)C(=O)c2ccc(NC(=O)Nc3ccccc3)cc2OC[C@H]1C`?
S100A4 inh HTS: 124*; DENV2 CPE: 0; SIRT5 block: 5; PGC1a acetyl inh: 10; C2C12 statin: -7

Results for C[C@H]1CN([C@@H](C)CO)C(=O)c2cccc(NC(=O)Nc3ccc(F)cc3)c2O[C@@H]1CN(C)S(=O)(=O)c1cccs1 ?
S100A4 inh HTS: -23; DENV2 CPE: inconclusive; SIRT5 block: -5; PGC1a acetyl inh: 14; C2C12 statin: -18

Results for O=C(c1cccnc1)N1C[C@H]2[C@@H](c3ccccc31)[C@@H](CO)N2C(=O)C1CCCC1 ?
S100A4 inh HTS: 4; DENV2 CPE: -7; SIRT5 block: 1; PGC1a acetyl inh: 6; C2C12 statin: -7
